Assay outcomes as filed in PubChem.
Wnt bcat act: Wnt/beta-catenin pathway activators, primary screen, cell-based, plate reader, single point; Wnt/beta-catenin reporter cell assay, activator; activation, % at 9.35 µM; 300,000 tested, 1.2% active; AID 743398, 2014; in the data active = activation above about 30%, passing the limit was not always enough; inconclusive = no clear call, values can overlap the other calls
Casp6 inh: human caspase-6 inhibitors, primary screen, biochemical, VEID-R110 fluorescence, single point, set 2; purified caspase-6, Z-VEID-R110 cleavage fluorescence; inhibition, % at 12.5 µM; 350,000 tested, 0.53% active;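 active = mean inhibition across replicates at least about 35%, with every replicate also reaching that limit, limit read from the data; inconclusive = only one of the two criteria met; inactive = neither criterion met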
XiGFP reactiv: activators of inactive X chromosome reactivation, primary screen, imaging, XiGFP fibroblasts, GFP high-content imaging, set 2 | XiGFP mouse fibroblasts, % GFP-positive cells imaging, 3 d; cells co-treated with 5-aza-dC sensitizer; scaled so ellipticine positive control = 100% | activation, % at 7.58 µM | 360,000 tested, 0.055% active | AID 743238, 2013;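 active = mean normalized replicate activation at least 10% and every replicate at or above 10%; inconclusive = only one of the two criteria met; inactive = mean below 10% and not all replicates reach 10%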
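Assay system – SV40-immortalized XiGFP fibroblast cells, line 68-5-11 · Buffer or medium – DMEM supplemented with 5-aza-dC as sensitizing agent · Dosing – one concentration, pinned · Benchmarks – positive control ellipticine, 6 µM final · Times – 3 days compound exposure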
NSD2 inh: NSD2 histone methyltransferase inhibitors, primary screen, biochemical, AlphaScreen, single concentration, set 2 | Histone-lysine N-methyltransferase NSD2 (Homo sapiens), O96028 | NSD2 peptide methylation, 120 min | inhibition, % at 12.5 µM | 310,000 tested, 0.54% active | AID 743445, 2014; in the data active = inhibition above about 50%
Target sequence (O96028 whole entry, looked up): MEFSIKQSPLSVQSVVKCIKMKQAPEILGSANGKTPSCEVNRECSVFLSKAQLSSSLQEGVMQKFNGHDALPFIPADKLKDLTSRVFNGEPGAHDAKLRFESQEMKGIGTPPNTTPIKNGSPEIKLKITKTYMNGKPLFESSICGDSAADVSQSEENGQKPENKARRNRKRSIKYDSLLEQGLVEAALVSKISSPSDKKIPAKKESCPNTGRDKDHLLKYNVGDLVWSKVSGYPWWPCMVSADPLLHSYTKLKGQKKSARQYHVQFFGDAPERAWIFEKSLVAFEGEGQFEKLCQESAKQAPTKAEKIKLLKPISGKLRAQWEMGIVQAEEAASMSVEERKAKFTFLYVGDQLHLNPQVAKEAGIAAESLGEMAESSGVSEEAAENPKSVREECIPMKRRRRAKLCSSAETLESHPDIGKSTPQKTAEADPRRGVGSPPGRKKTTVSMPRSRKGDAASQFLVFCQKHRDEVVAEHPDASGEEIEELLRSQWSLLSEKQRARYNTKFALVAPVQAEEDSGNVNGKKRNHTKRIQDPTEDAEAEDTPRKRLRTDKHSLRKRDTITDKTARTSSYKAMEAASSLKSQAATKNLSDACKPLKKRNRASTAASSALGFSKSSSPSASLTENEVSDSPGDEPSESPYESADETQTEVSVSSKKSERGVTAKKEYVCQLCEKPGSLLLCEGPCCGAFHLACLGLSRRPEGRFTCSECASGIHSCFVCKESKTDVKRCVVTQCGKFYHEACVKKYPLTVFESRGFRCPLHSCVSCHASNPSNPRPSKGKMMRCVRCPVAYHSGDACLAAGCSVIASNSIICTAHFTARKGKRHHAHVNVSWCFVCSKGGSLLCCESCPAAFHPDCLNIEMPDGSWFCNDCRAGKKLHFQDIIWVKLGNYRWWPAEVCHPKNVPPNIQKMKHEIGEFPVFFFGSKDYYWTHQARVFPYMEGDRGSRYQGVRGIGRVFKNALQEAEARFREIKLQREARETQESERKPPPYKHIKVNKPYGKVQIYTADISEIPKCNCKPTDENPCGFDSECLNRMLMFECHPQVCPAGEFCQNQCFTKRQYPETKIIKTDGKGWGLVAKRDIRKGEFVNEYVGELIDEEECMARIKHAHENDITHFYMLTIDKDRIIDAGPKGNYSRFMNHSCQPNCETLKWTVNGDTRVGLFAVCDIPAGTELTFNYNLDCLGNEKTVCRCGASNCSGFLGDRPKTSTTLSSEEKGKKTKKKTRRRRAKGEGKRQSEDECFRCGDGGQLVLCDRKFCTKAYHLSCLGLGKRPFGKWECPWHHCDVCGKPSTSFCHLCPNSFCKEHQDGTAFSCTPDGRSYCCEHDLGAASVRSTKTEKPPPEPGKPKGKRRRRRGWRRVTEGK
esBAF inh: Bmi1 luciferase reporter increase in mESCs, primary screen, esBAF inhibitor project, mouse ES cells, Bmi1 luciferase knock-in, single point | 24 h; 100% = twice the neutral-well signal | reporter increase, % at 12.5 µM | 350,000 tested, 2% active | AID 602393, 2012; in the data active = activation above about 40%; inconclusive = no clear call, values can overlap the other calls;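 also: a rise in the Bmi1 reporter signal indicates esBAF inhibition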
MITF act: activators of MITF-driven TRPM1 promoter reporter, primary screen, cell-based, SK-MEL-5, luciferase, single point; SK-MEL-5 TRPM1-promoter luciferase, 24 h; % of positive control, neutral wells = 0; activation, % at 12.5 µM; 300,000 tested, 0.75% active; AID 588334, 2011;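 active = mean activation of at least 80% with every replicate also reaching 80%; inconclusive = mean reaches 80% but some replicate falls short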
Each line names hits and unclear results; the compound was inactive in the other large screens. This is a sample that favours compounds with a hit; in the whole collection about 3% have one here.

CN(c1ccccc1)c1ncccn1	none (no result: MITF act)
O=C(Nc1ccc2nc(-c3ccc(Br)o3)[nH]c2c1)c1cccs1	esBAF inh 49 (no result: Wnt bcat act, Casp6 inh, XiGFP reactiv)
COc1ccc(OC)c(Cc2nnc(CCC(=O)N3CCCCCC3)o2)c1	esBAF inh 52
COc1ccc(OC)c2[nH]c(=O)c(CCNC(=O)c3cc4ccccc4oc3=O)cc12	none (no result: Wnt bcat act, Casp6 inh, XiGFP reactiv, esBAF inh, MITF act)
Cc1cccc(-c2nc(N)nc(N)n2)c1	none (no result: esBAF inh)
Cc1nnc(SCC(=O)Nc2ccccc2)c2ccccc12	esBAF inh 69 (no result: XiGFP reactiv)
CC(C)C(=O)N1CCN(c2ccccc2NC(=O)c2cccc3ccccc23)CC1	Casp6 inh 60 (no result: MITF act)
CN(C)c1ccc(-c2csc(C(O)c3ccc(F)c(F)c3)n2)cc1 (centres undefined)	esBAF inh 45 (no result: MITF act)
CC(C)CN1CCC(CN2CCNC(=O)C2=O)CC1	Casp6 inh 36 (no result: NSD2 inh)
COc1ccccc1-c1cnc2c(c1)C(=O)N([C@H](C)CO)C[C@H](C)[C@H](CN(C)Cc1ccncc1)O2	none (no result: Wnt bcat act, NSD2 inh, MITF act)
CCC(=O)N1CC2(C1)CN(C(=O)Nc1ccccc1F)[C@@H](CO)c1[nH]c3cc(OC)ccc3c12	none (no result: Wnt bcat act, NSD2 inh, esBAF inh, MITF act)
COc1cccc(CN2CCc3[nH]c(=S)[nH]c(=O)c3C2)c1	Casp6 inh 41
O=C(Cn1nnc(-c2cccs2)n1)NCc1cccs1	none (no result: esBAF inh)
CCN1C(=O)N/C(=C/c2ccc(C)o2)C1=O	Casp6 inh 42 (no result: esBAF inh)
Cc1cc(/C=C(\C#N)c2nc3ccccc3[nH]2)c(C)n1C	Wnt bcat act 84 (no result: Casp6 inh, esBAF inh)
O=C(Nc1ccccc1N1CCN(c2ccccc2)CC1)c1ccccc1	Wnt bcat act 42 (no result: esBAF inh)
CC(=O)Nc1cccc(NC(=O)c2ccc3[nH]c(C)c(C)c3c2)c1	esBAF inh 49
Cc1ccnc(NC(=O)COc2ccccc2[N+](=O)[O-])c1	none (no result: Wnt bcat act, esBAF inh)
Cc1cc(-c2nc3ccccc3c(=O)o2)ccc1[N+](=O)[O-]	Wnt bcat act 39.4
Cc1ccc(S(=O)(=O)N(Cc2ccccc2)Cc2ccco2)cc1	none (no result: Wnt bcat act, Casp6 inh, XiGFP reactiv)
CC(C)C#Cc1ccc2c(c1)O[C@H](CN(C)C(=O)c1ccccn1)[C@@H](C)CN([C@H](C)CO)S2(=O)=O	none (no result: Wnt bcat act, NSD2 inh, MITF act)
O=C(Nc1nnc(-c2ccco2)s1)C1CCCCC1	esBAF inh 77 (no result: Wnt bcat act, Casp6 inh, XiGFP reactiv)
CCCNC(=O)C[C@@H]1C[C@@H]2c3cc(NC(=O)CC4CC4)ccc3O[C@@H]2[C@@H](CO)O1	none (no result: Wnt bcat act, NSD2 inh, MITF act)
O=C(NC1CCN(S(=O)(=O)c2ccc(Cl)cc2)CC1)c1cccnc1	none
CCCN(C)C[C@H]1OCCCC[C@H](C)Oc2ccc(NS(=O)(=O)c3ccc(F)cc3)cc2C(=O)N([C@H](C)CO)C[C@H]1C	none (no result: Wnt bcat act, NSD2 inh, MITF act)
O=C(OCC(=O)N1CCCCC1)c1ccc2c(c1)C(=O)N(Cc1ccco1)C2=O	none
O=c1c2ccccc2nc(SCc2nc3ccccc3s2)n1CCCO	Wnt bcat act 41 (no result: Casp6 inh)
Cc1[nH]ncc1Nc1c(C(C)C)cccc1C(C)C	Casp6 inh 55.3 (no result: NSD2 inh, MITF act)
O=C1c2ccccc2/C(=C\C#Cc2ccccn2)N1c1ccccc1	MITF act 95 (no result: NSD2 inh)
Cc1ccc(C)c(N2CCN(C(=O)CCc3nc(-c4ccccc4F)no3)CC2)c1	none (no result: NSD2 inh)
C/C(=N/NC(=O)c1ccncc1)c1ccc(NC(=O)c2ccc(Cl)cc2Cl)cc1	MITF act 88 (no result: esBAF inh)
NC(=O)c1c(NC(=O)C2CC=CCC2C(=O)O)sc2c1CCCCC2 (centres undefined)	Casp6 inh 52.5
C[C@H]1CN([C@@H](C)CO)S(=O)(=O)c2ccc(C#Cc3ccc(F)cc3)cc2O[C@@H]1CN(C)C(=O)CN(C)C	none (no result: Wnt bcat act, NSD2 inh, MITF act)
COc1ccc(CNC(=O)CN2C(=O)NC3(CCCCCC3)C2=O)cc1	none
CC(C)c1cn(CC[C@@H]2CC[C@H](NC(=O)C3CCOCC3)[C@@H](CO)O2)nn1	none (no result: Wnt bcat act, NSD2 inh, esBAF inh, MITF act)
CCOC(=O)c1c(C)[nH]c(C(=O)COC(=O)C2(C)CC2(Cl)Cl)c1C (centres undefined)	Wnt bcat act 50.1, esBAF inh 76.1 (no result: Casp6 inh, XiGFP reactiv)
CC(=O)Oc1ccc(C)cc1-n1nc2ccccc2n1	Wnt bcat act 77 (no result: Casp6 inh, XiGFP reactiv, MITF act)
O=C(NCc1ccc(F)cc1)c1ccc2c(=O)n3c(nc2c1)CCCCC3	none (no result: NSD2 inh, MITF act)
O=C(NC1C(=O)NNC1c1ccccc1)c1ccc(F)cc1 (centres undefined)	none (no result: Casp6 inh, XiGFP reactiv)
CCC(=O)Nc1ccc2c(c1)C(=O)N(C)C[C@@H](OC)[C@H](C)CN(C(=O)Cc1ccccn1)[C@H](C)CO2	none (no result: Wnt bcat act, NSD2 inh, MITF act)
Cc1csc2nc(CSc3nc4ccccc4o3)cn12	Wnt bcat act 34, esBAF inh 44, MITF act inconclusive (no result: XiGFP reactiv)
COc1ccc(-c2cn3cc(C(F)(F)F)cc(Cl)c3n2)cc1	none (no result: esBAF inh)
O=C(Nc1nc(-c2ccc(Cl)cc2)cs1)C1CCCO1 (centres undefined)	Wnt bcat act 64.6, esBAF inh 47.8
C[C@@H]1CN([C@@H](C)CO)C(=O)c2cc(NC(=O)NC3CCCCC3)ccc2O[C@@H](C)CCCCO[C@H]1CN(C)Cc1ccc(C(F)(F)F)cc1	none (no result: Wnt bcat act, NSD2 inh, MITF act)
CC1CC1C(=O)OCc1cc(=O)n2cc(Br)ccc2n1 (centres undefined)	Wnt bcat act 41, esBAF inh 47 (no result: Casp6 inh, XiGFP reactiv)
Fc1cccc(CSc2ccc(-c3ccco3)nn2)c1	Wnt bcat act 30, esBAF inh 66 (no result: Casp6 inh)
C[C@@H]1CN([C@@H](C)CO)C(=O)c2c(c3ccccc3n2C)-c2ccccc2CO[C@@H]1CN(C)C(=O)Nc1ccc2c(c1)OCO2	esBAF inh 50 (no result: Wnt bcat act, NSD2 inh, MITF act)
O=C(C[C@H]1C[C@@H]2c3cc(NC(=O)Nc4ccccc4F)ccc3O[C@@H]2[C@H](CO)O1)NCC(F)(F)F	none (no result: Wnt bcat act, NSD2 inh, MITF act)
CN(C)C(=O)C[C@H]1CC[C@H](NC(=O)C2CCOCC2)[C@@H](CO)O1	none (no result: Wnt bcat act, NSD2 inh, MITF act)
CC(C)NC(=O)c1cc(-c2ccc3c(c2)OCO3)on1	Wnt bcat act 43 (no result: MITF act)
CN(C)c1ccc(CNC(=O)CN(C)S(=O)(=O)c2ccc3c(c2)c(=O)n(C)c(=O)n3C)cc1	none
Cc1c(C(=O)Nc2cc(F)cc(F)c2)cnn1-c1ccccc1	Wnt bcat act 57, esBAF inh inconclusive, MITF act 121
Nc1c(C(=O)O)cnc2c(-c3ccc(Cl)cc3)cnn12	esBAF inh 46.9
CCCNC(=O)N1CC2(C1)[C@@H](c1ccccc1)[C@@H](CO)N2CC1CC1	none (no result: Wnt bcat act, NSD2 inh, esBAF inh, MITF act)
COc1ccccc1NC(=O)N1CC(=O)N2[C@H](C1)[C@H](c1ccc(C#CCC(C)C)cc1)[C@@H]2CO	none (no result: Wnt bcat act, Casp6 inh, NSD2 inh, esBAF inh, MITF act)
COc1ccc2nc(N(CCN(C)C)C(=O)c3ccc4ncsc4c3)sc2c1	Wnt bcat act inconclusive, esBAF inh 80.6 (no result: MITF act)
C=C(C)C1CC=C(C)C(=NNC(=O)c2ccncc2)C1 (centres undefined)	none
C/C(=N\NC(=O)c1cccs1)c1c(O)cc(C)oc1=O	esBAF inh 63
